A short description of data set [1]: Cmax in Sprague-Dawley rat plasma at 10 mg/kg, ip measured upto 24 hrs post dose by LC-MS/MS analysis.
Data set [2] is described as follows: Apparent permeability across apical to basolateral side in MDCK-MDR1 cells at 10 uM measured upto 90 mins by LC-MS/MS analysis. It counts as ADME, cell-based, Canis lupus familiaris. The following applies: dog, mdck-mdr1, 1.5 h. The essentials: (§1)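 MDCK-MDR1 cells (passage 5) were grown 3 days on polycarbonate Transwell supports and equilibrated 30 min at 37 °C in HBSS with 10 mM HEPES and 0.25% BSA, pH 7.4, before TEER was measured. Test article at 10 μM was placed in the donor chamber (apical or basolateral), with light agitation at 37 °C. Receiver samples were taken at 30, 60 and 90 min and analysed by LC-MS/MS. Papp = (dQ/dt)/(A·Ci·60). References were atenolol, propranolol and digoxin.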

Data set [3] can be described thus: Tmax in Sprague-Dawley rat plasma at 10 mg/kg, ip measured upto 24 hrs post dose by LC-MS/MS analysis.
The nature of data set [4]: Elimination half life in Sprague-Dawley rat plasma 10 mg/kg, ip measured upto 24 hrs post dose by LC-MS/MS analysis.
Data set [5] is described as follows: Toxicity in Sprague-Dawley rat assessed as reduction in locomotion at 10 mg/kg, ip. Format: organism-based. The following applies: in vivo. The essentials: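 Rats received 10 mg/kg i.p. compound or vehicle 15 min before being placed in locomotion chambers, after at least three days of handling. Locomotor activity was recorded for 30 min and analysed by two-way ANOVA.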

A short description of data set [6]: Plasma protein binding in rat. It counts as ADME, cell-free.
The target of data set [7] is Cannabinoid receptor 2 (Homo sapiens) (UniProt P34972). The data set is described as follows: Agonist activity at human CB2 receptor CP55940-stimulated calcium mobilization at 10 uM incubated for 15 mins FLIPR assay relative to control. It counts as functional. The essentials: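 CB2 agonist screen in CHO-RD-HGA16 cells stably expressing human CB2, loaded with Calcium 5 dye for 45 min at 37 °C. Cells were pretreated 15 min with vehicle, then the test compound was added at a single concentration. Fluorescence was read on FLIPR every 1 s for 90 s (485/525 nm). Response is expressed as % of CP55,940 Emax.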
Background: Calcium assays in cells follow changes in intracellular calcium, usually with a dye or a luminescent sensor.

A short description of data set [8]: Metabolic stability in rat liver microsomes assessed as clearance in presence of NADPH measured upto 45 mins by LC-MS/MS analysis. It counts as ADME, Microsome. The following applies: 0.75 h. The essentials: (§2)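 Rat liver microsomes (0.5 mg/mL protein) in 100 mM potassium phosphate, pH 7.4, at 37 °C with 1 mM NADPH. Samples were taken at 0, 5, 15, 30 and 45 min, quenched with acetonitrile and analysed by LC/MS/MS. Half-life and clearance were derived from two independent experiments in duplicate.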
On the technique in general: Microsomes from liver hold many membrane-bound enzymes, among them those of drug oxidation.

The nature of data set [9]: AUC infinity in Sprague-Dawley rat brain 10 mg/kg, ip measured upto 24 hrs post dose by LC-MS/MS analysis.
The subject of the next data set is Rattus norvegicus. The data set is described as follows: Attenuation of cocaine reinstatement in 7 day cocaine treated Sprague-Dawley rat assessed as reduction in cocaine seeking behaviour at 10 mg/kg, ip treated for 10 mins prior to administration of cocaine priming injection. It counts as functional, organism-based. The gist of the method: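 Male Sprague-Dawley rats (280-300 g) with jugular catheters self-administered cocaine (0.75 mg/kg/inf, FR1 raised to FR5) in 2-h sessions for 14 days, then underwent 7 days of extinction. On the test day, compound (10 mg/kg) or vehicle was given 10 min before a priming cocaine injection (10 mg/kg i.p.), and lever responding was measured.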

The nature of data set [10]: AUC infinity in Sprague-Dawley rat plasma 10 mg/kg, ip measured upto 24 hrs post dose by LC-MS/MS analysis.
The nature of data set [11]: Metabolic stability in rat liver microsomes assessed as half life in presence of NADPH measured upto 45 mins by LC-MS/MS analysis. It counts as ADME, Microsome. Particulars: 0.75 h. The essentials: as §2
Data set [12] is described as follows: Cmax in Sprague-Dawley rat brain at 10 mg/kg, ip measured upto 24 hrs post dose by LC-MS/MS analysis.
Data set [13] is described as follows: Clearance in Sprague-Dawley rat plasma at 10 mg/kg, ip measured upto 24 hrs post dose by LC-MS/MS analysis.
The nature of data set [14]: Apparent permeability across basolateral to apical side in MDCK-MDR1 cells at 10 uM measured upto 90 mins by LC-MS/MS analysis. Format: ADME, cell-based, Canis lupus familiaris. The following applies: dog, mdck-mdr1, 1.5 h. The essentials: as §1
In data set [15] the target is T1, Cannabinoid receptor 1 (Homo sapiens, UniProt P21554). The data set is described as follows: Allosteric antagonist activity against human CB1 receptor expressed in HEK293 cells membrane measured after 60 mins by [35S]GTPgammaS binding assay. It counts as functional, cell membranes. The essentials: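 Membranes from HEK293 cells expressing hCB1 are used in assay buffer (50 mM Tris, 3 mM MgCl2, 0.2 mM EGTA, 100 mM NaCl, 1 mg/ml BSA, pH 7.4). They are preincubated 10 min, then incubated 60 min at 30 °C with 30 μM GDP, 0.1 nM [35S]GTPγS, 100 nM CP55,940 and serially diluted compound (0.1% DMSO final). Nonspecific binding is set with 30 μM unlabeled GTPγS. Reactions are filtered. Data are normalized to CP55,940 alone and fitted by 3-parameter regression; mean of ≥3 experiments in duplicate.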
On the technique in general: Binding of GTPγS marks nucleotide exchange on a G protein.

Data set [16] is described as follows: Tmax in Sprague-Dawley rat brain at 10 mg/kg, ip measured upto 24 hrs post dose by LC-MS/MS analysis.
The target of data set [17] is T1, Cannabinoid receptor 1. The experiment in a line: Allosteric antagonist activity at human CB1 receptor expressed in CHO-RD-HGA16 cells overexpressing Galpha16 assessed as inhibition of CP55940-stimulated calcium mobilization incubated for 15 mins FLIPR assay. It counts as functional, cell-based.
Data set [18] can be described thus: Aqueous solubility of compound. It counts as physicochemical. The following applies: buffer.
In data set [19] the target is T1, Cannabinoid receptor 1. The data set is described as follows: Antagonist activity at N-terminal tagged human CB1 receptor transfected with HEK293 cells assessed as forskolin-stimulated cAMP level in presence of CP55940 by BRET assay. It counts as functional, cell-based. The essentials:
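HEK293 cells stably expressing hCB1 (3HA-tagged at Otago, untagged at RTI) are transiently transfected with the CAMYEL BRET cAMP sensor. Cells are serum-starved 30 min and given 5 μM coelenterazine H final. Compound dilutions are added together with 5 μM forskolin and 1 μM CP55,940. BRET (460/535) is read for about 20 min at 37 °C.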

In data set [20] the target is Cannabinoid receptor 2 (Homo sapiens) (UniProt P34972). The data set is described as follows: Antagonist activity at human CB2 receptor CP55940-stimulated calcium mobilization incubated for 15 mins FLIPR assay. It counts as functional. Further details: concentration or dose not given beside the values. The essentials:
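CB2 antagonist screen in human CB2 CHO-RD-HGA16 cells loaded with Calcium 5 dye. Cells were pretreated 15 min at 37 °C with the test compound at a single concentration (10 μM), then challenged with CP55,940 at its EC80 during the FLIPR read (90 s, 485/525 nm). Response is expressed as % inhibition of the CP55,940 EC80 signal.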

In data set [21] the target is T1, Cannabinoid receptor 1. The experiment in a line: Agonist activity at human CB1 receptor CP55940-stimulated calcium mobilization at 10 uM incubated for 15 mins FLIPR assay relative to control. Format: functional.
For data set [22], the target named is Cannabinoid receptor 1 (Mus musculus, UniProt P47746). The data set is described as follows: Allosteric antagonist activity against mouse CB1 receptor in cerebellar membranes measured after 60 mins by [35S]GTPgammaS binding assay.

Active and inactive are the calls of the source. The calls are words filed in the database; no cut-off is given here. Where only a bound is given, the exact number is not on record here.

From ChEMBL document CHEMBL5042498, “Development of 3-(4-Chlorophenyl)-1-(phenethyl)urea Analogues as Allosteric Modulators of the Cannabinoid Type-1 Receptor: RTICBM-189 is Brain Penetrant and Attenuates Reinstatement of Cocaine-Seeking Behavior” (J Med Chem, 2022) come the findings set out here.

Sequence of Cannabinoid receptor 2 (Homo sapiens) (P34972 whole entry): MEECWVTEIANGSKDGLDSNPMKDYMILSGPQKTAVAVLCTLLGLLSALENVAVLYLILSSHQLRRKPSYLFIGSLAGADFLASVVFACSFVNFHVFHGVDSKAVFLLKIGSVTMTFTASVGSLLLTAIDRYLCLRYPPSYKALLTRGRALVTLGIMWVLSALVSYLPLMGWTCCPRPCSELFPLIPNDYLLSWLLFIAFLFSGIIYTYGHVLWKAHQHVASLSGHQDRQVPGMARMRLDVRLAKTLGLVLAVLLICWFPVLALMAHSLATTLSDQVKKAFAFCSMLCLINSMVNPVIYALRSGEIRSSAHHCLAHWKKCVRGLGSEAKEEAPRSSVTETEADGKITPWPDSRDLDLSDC
T1 sequence (P21554 whole entry): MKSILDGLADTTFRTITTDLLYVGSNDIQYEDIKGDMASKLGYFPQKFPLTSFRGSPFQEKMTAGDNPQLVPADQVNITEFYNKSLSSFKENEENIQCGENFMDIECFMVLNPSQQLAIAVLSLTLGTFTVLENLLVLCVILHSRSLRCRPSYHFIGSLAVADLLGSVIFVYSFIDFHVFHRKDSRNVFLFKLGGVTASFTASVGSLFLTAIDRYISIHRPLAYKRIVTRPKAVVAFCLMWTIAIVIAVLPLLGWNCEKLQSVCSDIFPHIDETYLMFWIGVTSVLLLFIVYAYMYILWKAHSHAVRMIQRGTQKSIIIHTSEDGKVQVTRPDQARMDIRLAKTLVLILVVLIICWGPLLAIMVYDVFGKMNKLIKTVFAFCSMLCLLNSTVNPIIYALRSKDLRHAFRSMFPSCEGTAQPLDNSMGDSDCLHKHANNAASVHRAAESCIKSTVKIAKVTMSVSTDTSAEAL
Sequence of Cannabinoid receptor 1 (Mus musculus, UniProt P47746) (P47746 whole entry): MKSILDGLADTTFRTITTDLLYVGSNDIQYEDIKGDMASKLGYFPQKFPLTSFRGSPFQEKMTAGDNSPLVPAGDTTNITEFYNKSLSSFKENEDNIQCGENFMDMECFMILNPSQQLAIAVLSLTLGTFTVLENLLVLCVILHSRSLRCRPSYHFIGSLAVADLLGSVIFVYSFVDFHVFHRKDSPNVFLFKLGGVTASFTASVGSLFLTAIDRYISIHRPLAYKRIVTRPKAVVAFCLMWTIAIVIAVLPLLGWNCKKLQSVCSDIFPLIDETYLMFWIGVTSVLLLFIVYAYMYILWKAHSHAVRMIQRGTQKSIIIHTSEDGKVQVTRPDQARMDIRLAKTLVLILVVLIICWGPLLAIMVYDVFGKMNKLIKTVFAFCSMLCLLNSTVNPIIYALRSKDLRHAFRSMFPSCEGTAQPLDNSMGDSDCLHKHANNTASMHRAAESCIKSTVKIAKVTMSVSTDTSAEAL

Usually Cmax stands for the peak of the concentration-time curve. For orientation: Tmax means the time from dosing to the highest level. For orientation: half-life means how long it takes for the measured level to halve. For orientation: Emax means the greatest response seen or fitted, relative to the assay's reference. A word on the AUC(0-inf): it is total exposure, with the tail of the curve extrapolated. The term CL/F denotes the apparent clearance, not corrected for the fraction that reaches the circulation. What is called IC50 is the concentration at which inhibition is half-maximal. By solubility is commonly meant the dissolved amount per volume that the medium holds. In the case of `O=C(NCCc1cccc(Cl)c1)Nc1ccc(Cl)cc1`, the figures for the Cmax in data set [1] and in data set [12] were 288 ng/mL and 595 ng/mL, respectively. Besides, the Papp in [2] is 19.2 10^-6 cm/s; in data set [14], 21.3 10^-6 cm/s. In addition, the Tmax in [3] and in [16] was 24 min each time. In data set [4], this compound came in with a half-life of 37.8 min. Besides, the Activity entry was “Non-Toxic” in data set [5] and less than 35% in [20]. The PPB in data set [6] is given as 99.6%. In addition, the Emax in [7] is less than 20%. In addition, the CLH in data set [8] was 99.3 µL/min/mg. For the same compound, the AUC(0-inf) was 1440 ng·h/mL in data set [9] and 715 ng·h/mL in data set [10]. In the data set with Rattus norvegicus, the result was Active. The t1/2 in [11] was 14.9 min. Moreover, the CL/F in [13] was 241 mL/min/kg. Further, the IC50 is 5130 nM on Cannabinoid receptor 1 [15], 28.8 nM at Cannabinoid receptor 1 [17] and 1510 nM on Cannabinoid receptor 1 [19]. In [18], the solubility was less than 1 µM.

In the case of `CC(C)(C)c1ccc(CCNC(=O)Nc2ccc(Cl)cc2)cc1`, the Emax on Cannabinoid receptor 1 [21] was less than 30%; in data set [7] it was less than 20%. Further, the IC50 on Cannabinoid receptor 1 [22] is more than 10000 nM; on Cannabinoid receptor 1 [15], more than 10000 nM; on Cannabinoid receptor 1 [17] it was 537 nM; at Cannabinoid receptor 1 [19] it was more than 10000 nM. In [20], the Activity is less than 35%.

With `O=C(NCCc1ccc(F)cc1)Nc1ccc(Cl)cc1`, the results for the Emax (on Cannabinoid receptor 1 [21]; in data set [7]) were less than 30% and less than 20%, respectively. For the same compound, the half-maximal inhibitory concentration (IC50) on Cannabinoid receptor 1 [22] was 891 nM; on Cannabinoid receptor 1 [15], 4370 nM; at Cannabinoid receptor 1 [17] it was 105 nM; on Cannabinoid receptor 1 [19] it was 1700 nM. The Activity in data set [20] is less than 35%.

For `COc1ccc(CCNC(=O)Nc2ccc(Cl)cc2)cc1`, the Emax on Cannabinoid receptor 1 [21] was less than 30%; in data set [7], less than 20%. Also, the IC50 on Cannabinoid receptor 1 [22] is 3720 nM; at Cannabinoid receptor 1 [15], 5620 nM; at Cannabinoid receptor 1 [17], 214 nM; on Cannabinoid receptor 1 [19], 4170 nM. In addition, the Activity in data set [20] is less than 35%.
